# Assay results published in ChEMBL document CHEMBL2157923, “1,3-Azoles from ortho-naphthoquinones: synthesis of aryl substituted imidazoles and oxazoles and their potent activity against Mycobacterium tuberculosis” (Bioorg Med Chem, 2012).
# Calls of active or inactive are those of the source. The rule behind the calls is not given here.
# What was measured:
# [1] = tested on: Mycobacterium tuberculosis; test: Antimycobacterial activity against pan-susceptible Mycobacterium tuberculosis H37Rv ATCC 27294 after 7 days by resazurin microtitre assay; format: functional
# Procedure, shortened: (§1)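 REMA MIC. Strains kept on Ogawa-Kudoh medium 14 days at 37 °C. Suspension vortexed and adjusted to McFarland tube 1 (3.2 × 10^6 cfu/mL), then diluted 1:20 in Middlebrook 7H9 with 10% OADC and glycerol. Compounds tested from 100 ug/mL down to 0.19 ug/mL. Incubated 7 days at 37 °C, resazurin added, 2 more days at 37 °C; colour change read.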
# [2] = tested on: Mycobacterium tuberculosis; test: Antimycobacterial activity against pan-susceptible Mycobacterium tuberculosis H37Rv; format: functional; procedure, shortened: as §1
# [3] = tested on: PBMC; test: Cytotoxicity against human PBMC after 72 hrs by alamar blue assay; format: cell-based
# Procedure, shortened: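 Alamar Blue assay on human PBMC. Compounds at 0.048 to 25 µg/mL in DMSO (0.1%) added after 24 h and exposed 72 h. Resazurin added 24 h before the end. Absorbance read at 570 and 595 nm, medium blank subtracted, and % reduced computed with correction factor R0. Effect expressed as percentage of control.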
SMILES,"MIC ([1]; H37Rv ATCC 27294, 168 h) [µM]",IC50 [3] [µg/mL],also measured
Cc1ccccc1-c1nc2c([nH]1)c1c(c3ccccc32)OC(C)(C)CC1,9,–,–
C=CCC1Cc2c(c3ccccc3c3nc4ccccc4nc23)OC1(C)C (stereo not drawn),–,–,MIC [2]: 0.78 µg/mL
CC1Cc2c(c3ccccc3c3nc(-c4ccc([N+](=O)[O-])cc4)oc23)O1 (stereo not drawn),> 289,–,–
CC1(C)CCc2c(c3ccccc3c3nc(-c4ccc(F)cc4)[nH]c23)O1,72.2,> 25,–
CC1(C)CCc2c(c3ccccc3c3nc(-c4ccccc4[N+](=O)[O-])[nH]c23)O1,268,> 25,–
CC1(C)CCc2c(c3ccccc3c3nc(-c4ccc(Br)cc4)[nH]c23)O1,–,> 25,MIC [1]: inactive
CC1(C)CCc2c(c3ccccc3c3nc(-c4ccccc4C(F)(F)F)[nH]c23)O1,4,–,–
CC1(C)CCc2c(c3ccccc3c3nc(-c4ccc(C(F)(F)F)cc4)[nH]c23)O1,–,–,MIC [1]: inactive
CC1(C)CCc2c(c3ccccc3c3nc(-c4ccc(Cl)cc4)[nH]c23)O1,34.4,> 25,–
CC1(C)CCc2c(c3ccccc3c3nc(-c4cc5ccccc5cn4)[nH]c23)O1,16.4,> 25,–
CC(C)CCc1c2[nH]c3ccccc3nc-2c2c(c1=O)CCCC2,–,–,MIC [2]: ≤ 3 µg/mL
CC1(C)CCc2c(c3ccccc3c3nc(-c4cccc(C#N)c4)oc23)O1,35.2,–,–
CC1(C)CCc2c(c3ccccc3c3nc(-c4cccc(Br)c4)[nH]c23)O1,15.3,> 25,–
CO[C@H]1/C=C/O[C@@]2(C)Oc3c(C)c(O)c4c(O)c(c(/C=N/N5CCN(C)CC5)c(O)c4c3C2=O)NC(=O)/C(C)=C\C=C\[C@H](C)[C@H](O)[C@@H](C)[C@@H](O)[C@@H](C)[C@H](OC(C)=O)[C@@H]1C [RIFAMPIN],≤ 0.1,–,–
CC1(C)CCc2c(c3ccccc3c3nc(-c4ccc(C#N)cc4)oc23)O1,17.6,–,–
CC1(C)CCc2c(c3ccccc3c3nc(-c4ccc([N+](=O)[O-])cc4)[nH]c23)O1,268,–,–
COc1ccccc1-c1nc2c([nH]1)c1c(c3ccccc32)OC(C)(C)CC1,17.4,–,–
CC1(C)CCc2c(c3ccccc3c3nc(-c4cccc(C(F)(F)F)c4)[nH]c23)O1,4,–,–

SMILES,"MIC ([1]; H37Rv ATCC 27294, 168 h) [µM]",IC50 [3] [µg/mL],also measured
CC1(C)CCc2c(c3ccccc3c3nc(-c4ccccc4C#N)oc23)O1,35.2,–,–
NNC(=O)c1ccncc1 [ISONIAZID],≤ 0.4,–,–
Cc1ccc(-c2nc3c([nH]2)c2c(c4ccccc43)OC(C)(C)C2)cc1,> 304,–,–
CC1(C)CCc2c(c3ccccc3c3nc(-c4cccc(F)c4)[nH]c23)O1,9,> 25,–
CC1(C)CCc2c(c3ccccc3c3nc(-c4ccccn4)[nH]c23)O1,75.9,–,–
CC1(C)CCc2c(c3ccccc3c3nc(-c4cnc5ccccc5c4)[nH]c23)O1,–,–,MIC [1]: inactive
CC1(C)CCc2c(c3ccccc3c3nc(-c4ccccc4)[nH]c23)O1,> 304,> 25,–
Cc1ccc(-c2nc3c(o2)c2c(c4ccccc43)OC(C)(C)C2)cc1,> 304,–,–
CC1CC2=C(O1)c1ccccc1C(=O)C2=O (stereo not drawn),14.5,–,–
CC1(C)Cc2c(c3ccccc3c3nc(-c4ccc([N+](=O)[O-])cc4)oc23)O1,> 278,–,–
CC1(C)CCc2c(c3ccccc3c3nc(-c4ccc(C#N)cc4)[nH]c23)O1,–,> 25,MIC [1]: inactive
CC1(C)CCc2c(c3ccccc3c3nc(-c4ccccc4Br)[nH]c23)O1,7.6,> 25,–
CC1(C)CCc2c(c3ccccc3c3nc(-c4cccc([N+](=O)[O-])c4)[nH]c23)O1,–,> 25,MIC [1]: inactive
CC1(C)Cc2c(c3ccccc3c3nc(-c4ccccc4)[nH]c23)O1,> 318,> 25,–
CC1(C)CCc2c(c3ccccc3c3nc(-c4cccc(C#N)c4)[nH]c23)O1,–,> 25,MIC [1]: inactive
C=CCC1=C(O)C(=O)c2ccccc2C1=O,467,–,–
CC1(C)CCc2c(c3ccccc3c3nc(-c4cccnc4)[nH]c23)O1,–,–,MIC [1]: inactive
